The values below come from ChEMBL document CHEMBL1136545, “Novel thieno oxazine analogues as antihyperglycemic and lipid modulating agents” (2003).

The source made the active and inactive calls. The rule behind the calls is not given here.

The test system of experiment [1] is Mus musculus. Put plainly: Percentage reduction of plasma glucose (PG) in db/db mice at 3 mg/kg; No effect. In kind it is functional, organism-based. The arrangement: dose 3 mg/kg. Put shortly:
(§1)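 db/db mice were dosed orally at 3 mg/kg for 6 days. Plasma glucose and triglyceride were then measured, and each value is the percentage reduction.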

Experiment [2] relates to Mus musculus. Put plainly: Percentage reduction of triglyceride (TG) in db/db mice at 3 mg/kg; No effect. It counts as functional, organism-based. Details: dose 3 mg/kg. In outline:
as §1

For experiment [3], the target named is T1, Peroxisome proliferator-activated receptor gamma (Homo sapiens) (UniProt P37231).
T1 sequence (whole entry): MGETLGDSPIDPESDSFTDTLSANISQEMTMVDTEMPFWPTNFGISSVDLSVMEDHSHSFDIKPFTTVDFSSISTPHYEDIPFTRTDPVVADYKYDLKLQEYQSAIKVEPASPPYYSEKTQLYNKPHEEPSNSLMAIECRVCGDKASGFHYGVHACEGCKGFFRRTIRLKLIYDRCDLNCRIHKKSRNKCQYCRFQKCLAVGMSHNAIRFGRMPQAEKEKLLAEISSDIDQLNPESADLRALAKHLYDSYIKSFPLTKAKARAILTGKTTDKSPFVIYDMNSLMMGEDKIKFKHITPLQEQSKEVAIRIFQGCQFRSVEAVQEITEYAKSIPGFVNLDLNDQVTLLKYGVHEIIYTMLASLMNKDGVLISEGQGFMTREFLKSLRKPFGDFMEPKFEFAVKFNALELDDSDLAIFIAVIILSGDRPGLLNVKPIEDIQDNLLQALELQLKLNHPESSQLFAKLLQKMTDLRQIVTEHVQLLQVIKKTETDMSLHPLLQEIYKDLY
Put plainly: Compound was tested for activation of peroxisome proliferator-activated receptor gamma activity at 1 uM concentration by transactivation assay. In outline: (§2)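 Cell-based PPAR transactivation assay, with receptor activity expressed as fold activation. Each compound was tested at a single concentration, which differed between the PPARα and PPARγ arms.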

For experiment [4], the target named is T2, Peroxisome proliferator-activated receptor alpha (Homo sapiens) (UniProt Q07869).
T2 sequence (whole entry): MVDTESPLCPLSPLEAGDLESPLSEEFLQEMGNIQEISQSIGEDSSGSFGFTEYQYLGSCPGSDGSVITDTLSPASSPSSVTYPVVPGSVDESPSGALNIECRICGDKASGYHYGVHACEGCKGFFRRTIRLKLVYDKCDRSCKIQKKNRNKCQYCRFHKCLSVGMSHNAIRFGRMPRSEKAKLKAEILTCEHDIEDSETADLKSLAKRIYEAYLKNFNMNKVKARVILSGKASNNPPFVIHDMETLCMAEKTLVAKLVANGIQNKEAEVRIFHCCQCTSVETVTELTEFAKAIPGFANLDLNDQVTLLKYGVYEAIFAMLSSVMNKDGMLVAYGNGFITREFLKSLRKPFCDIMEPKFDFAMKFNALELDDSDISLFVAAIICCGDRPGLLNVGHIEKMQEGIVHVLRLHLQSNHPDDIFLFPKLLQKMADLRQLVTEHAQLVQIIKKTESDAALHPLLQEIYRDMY
Put plainly: Compound was tested for activation of peroxisome proliferator-activated receptor alpha activity at 50 uM concentration by transactivation assay. In outline: as §2

Experiment [5] relates to Mus musculus. The experiment is described as follows: Percentage reduction of plasma glucose (PG) in db/db mice at 3 mg/kg. In kind it is functional. In outline:
as §1

Experiment [6] concerns Mus musculus. The experiment is described as follows: Percentage reduction of triglyceride (TG) in db/db mice at 3 mg/kg. In kind it is functional. In outline:
as §1

As to `CCOC(Cc1ccc(OCCN2C(=O)COc3ccsc32)c(OC)c1)C(=O)O` (stereo not given), the Reduction result in experiment [1] and in experiment [2] was “inactive” in each case. The values for the Activity in experiment [3] and in experiment [4] were 1.2 and 0.5, respectively.

On to `O=C(O)Cc1ccc(OCCN2C(=O)COc3ccsc32)cc1`, for which the values for the Reduction in experiment [5] and in experiment [6] were 39% and 43%, respectively. Further, the Activity in experiment [3] was 14; in experiment [4] it was 5.

On to `CCOC(Cc1ccc(OCCN2C(=O)COc3ccsc32)cc1)C(=O)O` (stereo not given), for which the values for the Reduction in experiment [5] and in experiment [6] were 47% and 56%, respectively. Further, the Activity in experiment [3] was 16; in experiment [4] it was 8.

With `O=C(O)Cc1ccc(OCCCN2C(=O)COc3ccsc32)cc1`, the Reduction in experiment [5] is on record as 14%. Further, the Reduction result in experiment [2] was “inactive”. Moreover, the Activity was found to be 5 in experiment [3] and 0.5 in experiment [4].

`O=C(O)Cc1cc(Br)c(OCCN2C(=O)COc3ccsc32)c(Br)c1`: the values for the Reduction in experiment [5] and in experiment [6] were 43% and 15%, respectively. Further, the Activity came to 15 in experiment [3] and 2 in experiment [4].

For `CCOC(Cc1cc(Br)c(OCCN2C(=O)COc3ccsc32)c(Br)c1)C(=O)O` (stereo not given), the Reduction result in experiment [1] was “inactive”. Moreover, the Reduction in experiment [6] is on record as 48%. Moreover, the figures for the Activity in experiment [3] and in experiment [4] were 1.6 and 5, respectively.

With `CCOC(Cc1ccc(OCCN2C(=O)COc3ccsc32)c(C)c1)C(=O)O` (stereo not given), the Reduction in experiment [5] is given as 52%; in experiment [6], 19%. Moreover, the Activity in experiment [3] was 18; in experiment [4] it was 1.5.

As to `CCOC(Cc1ccc(OCCN2C(=O)COc3ccsc32)c(Br)c1)C(=O)O` (stereo not given), in experiment [1], the Reduction result was “inactive”. Besides, the Reduction in experiment [6] is on record as 62%. For the same compound, the Activity in experiment [3] stood at 1.2; in experiment [4], 8.

For `CCOC(Cc1ccc(OCCN2C(=O)COc3ccsc32)c(Cl)c1)C(=O)O` (stereo not given), the Reduction in experiment [5] was 21%; in experiment [6] it was 27%. For the same compound, the Activity in experiment [3] is 7; in experiment [4], 2.5.

For the compound `O=C(O)Cc1ccc(OCCN2C(=O)COc3ccsc32)c(Br)c1`, the Reduction in experiment [5] was 21%; in experiment [6], 14%. Further, the Activity in experiment [3] amounted to 8; in experiment [4], 1.3.
